Source: ChEMBL document CHEMBL1122233, “Antihypertensive 9-substituted 1-oxa-4,9-diazaspiro[5.5]undecan-3-ones” (J Med Chem, 1983)

Experiments:
[1] = molecular target: T1, Adrenergic receptor alpha-2 (Rattus norvegicus, UniProt P22086+P19328+P22909); experiment: Affinity for alpha-2 adrenergic receptor of rat cerebral cortex was determined by ligand binding using [3H]yohimbine.; assay type: tissue-based
T1 sequence (P22086 whole entry): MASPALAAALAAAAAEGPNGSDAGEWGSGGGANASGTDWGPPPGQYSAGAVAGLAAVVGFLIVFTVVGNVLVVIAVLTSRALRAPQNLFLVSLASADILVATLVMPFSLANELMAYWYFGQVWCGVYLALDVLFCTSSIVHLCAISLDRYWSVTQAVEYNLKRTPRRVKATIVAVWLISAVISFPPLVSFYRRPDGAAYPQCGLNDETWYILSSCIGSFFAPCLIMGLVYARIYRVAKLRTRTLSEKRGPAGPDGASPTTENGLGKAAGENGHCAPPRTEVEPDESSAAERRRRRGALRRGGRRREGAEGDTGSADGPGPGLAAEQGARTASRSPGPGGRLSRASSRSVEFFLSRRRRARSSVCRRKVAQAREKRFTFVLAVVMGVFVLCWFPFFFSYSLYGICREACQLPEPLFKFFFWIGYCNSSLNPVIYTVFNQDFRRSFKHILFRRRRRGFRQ
T1 sequence (P19328 whole entry): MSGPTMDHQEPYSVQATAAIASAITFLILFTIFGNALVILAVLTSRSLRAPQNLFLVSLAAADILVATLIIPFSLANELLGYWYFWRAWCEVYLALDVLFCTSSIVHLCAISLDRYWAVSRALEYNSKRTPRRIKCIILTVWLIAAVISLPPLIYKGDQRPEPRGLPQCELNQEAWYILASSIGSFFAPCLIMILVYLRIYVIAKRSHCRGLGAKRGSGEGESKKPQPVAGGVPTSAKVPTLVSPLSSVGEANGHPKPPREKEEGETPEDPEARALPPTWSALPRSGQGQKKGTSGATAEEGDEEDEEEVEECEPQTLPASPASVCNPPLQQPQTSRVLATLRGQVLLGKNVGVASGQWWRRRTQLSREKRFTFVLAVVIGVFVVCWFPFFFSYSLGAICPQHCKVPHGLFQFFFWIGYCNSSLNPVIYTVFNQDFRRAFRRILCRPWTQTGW
T1 sequence (P22909 whole entry): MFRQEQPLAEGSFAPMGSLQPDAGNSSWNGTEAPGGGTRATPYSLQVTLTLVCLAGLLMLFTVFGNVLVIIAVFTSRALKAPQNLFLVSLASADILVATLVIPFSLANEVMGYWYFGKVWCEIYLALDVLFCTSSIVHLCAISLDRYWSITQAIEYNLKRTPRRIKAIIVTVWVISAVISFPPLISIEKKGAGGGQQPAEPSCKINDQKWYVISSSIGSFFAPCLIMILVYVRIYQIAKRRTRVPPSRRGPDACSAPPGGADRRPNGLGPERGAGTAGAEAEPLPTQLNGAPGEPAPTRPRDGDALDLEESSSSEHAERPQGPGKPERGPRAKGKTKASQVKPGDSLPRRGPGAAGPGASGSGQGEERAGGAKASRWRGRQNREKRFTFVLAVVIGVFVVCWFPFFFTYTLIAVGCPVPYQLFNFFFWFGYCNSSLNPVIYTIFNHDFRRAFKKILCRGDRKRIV
How it was run: (§1)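 Washed rat cerebral cortex membranes (homogenised in 50 mM Tris-HCl pH 7.8, pelleted at 48000g, washed 3 times) at 2.5 mg/mL protein. […] Ice-cold buffer stop, then filtration. Nonspecific binding defined with 200 μmol norepinephrine. KI from IC50 by Cheng-Prusoff, given as negative log.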

Rattus norvegicus [2] = experiment: Percentage fall in systolic blood pressure after 4 hours at 12.5 mg/kg given perorally; assay type: functional, Artery; details: route oral
How it was run: (§2)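 Male Okamoto-Aoki SHR, four per group, with a concurrent vehicle control group. Oral dosing in water (0.1 mL/10 g) on two consecutive mornings. After the day-2 dose, rats were restrained in a 30 °C chamber. Tail-cuff systolic pressure was taken at 1-4 h from four traces per rat. Result is % decrease versus control mean, by 1-tailed t test, p ≤ 0.05.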

Rattus norvegicus [3] = experiment: Percentage fall in systolic blood pressure after 2 hours at 12.5 mg/kg given perorally; assay type: functional, Artery; details: route oral; how it was run: as §2
Rattus norvegicus [4] = experiment: Percentage fall in systolic blood pressure after 4 hours at 6.25 mg/kg given perorally; assay type: functional, Artery; details: route oral; how it was run: as §2
Rattus norvegicus [5] = experiment: Percentage fall in systolic blood pressure after 4 hours at 50 mg/kg given perorally; assay type: functional, Artery; details: route oral; how it was run: as §2
Rattus norvegicus [6] = experiment: Percentage fall in systolic blood pressure after 2 hours at 50 mg/kg given perorally; assay type: functional, Artery; details: route oral; how it was run: as §2
Rattus norvegicus [7] = experiment: Percentage fall in systolic blood pressure after 2 hours at 6.25 mg/kg given perorally; assay type: functional, Artery; details: route oral; how it was run: as §2
[8] = molecular target: T2, Adrenergic receptor alpha-1 (Rattus norvegicus, UniProt P15823+P23944+P43140); experiment: Affinity for alpha-1 adrenoceptor of rat cerebral cortex was determined by ligand binding using [3H]prazosin.; assay type: tissue-based; how it was run: as §1
T2 sequence (P15823 whole entry): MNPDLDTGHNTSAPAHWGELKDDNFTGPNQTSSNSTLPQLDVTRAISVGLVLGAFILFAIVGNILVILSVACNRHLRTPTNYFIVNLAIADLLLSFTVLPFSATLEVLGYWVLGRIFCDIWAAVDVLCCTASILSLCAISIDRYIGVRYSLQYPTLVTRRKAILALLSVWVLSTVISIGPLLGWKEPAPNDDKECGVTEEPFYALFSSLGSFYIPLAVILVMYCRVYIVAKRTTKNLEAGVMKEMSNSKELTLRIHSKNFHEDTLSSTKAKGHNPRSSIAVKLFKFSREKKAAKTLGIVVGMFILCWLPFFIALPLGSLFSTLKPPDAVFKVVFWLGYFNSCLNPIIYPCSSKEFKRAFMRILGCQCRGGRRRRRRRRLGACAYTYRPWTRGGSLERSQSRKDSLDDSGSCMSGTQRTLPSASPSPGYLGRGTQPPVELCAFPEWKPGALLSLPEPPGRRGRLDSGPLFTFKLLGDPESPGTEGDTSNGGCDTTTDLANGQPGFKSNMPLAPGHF
T2 sequence (P23944 whole entry): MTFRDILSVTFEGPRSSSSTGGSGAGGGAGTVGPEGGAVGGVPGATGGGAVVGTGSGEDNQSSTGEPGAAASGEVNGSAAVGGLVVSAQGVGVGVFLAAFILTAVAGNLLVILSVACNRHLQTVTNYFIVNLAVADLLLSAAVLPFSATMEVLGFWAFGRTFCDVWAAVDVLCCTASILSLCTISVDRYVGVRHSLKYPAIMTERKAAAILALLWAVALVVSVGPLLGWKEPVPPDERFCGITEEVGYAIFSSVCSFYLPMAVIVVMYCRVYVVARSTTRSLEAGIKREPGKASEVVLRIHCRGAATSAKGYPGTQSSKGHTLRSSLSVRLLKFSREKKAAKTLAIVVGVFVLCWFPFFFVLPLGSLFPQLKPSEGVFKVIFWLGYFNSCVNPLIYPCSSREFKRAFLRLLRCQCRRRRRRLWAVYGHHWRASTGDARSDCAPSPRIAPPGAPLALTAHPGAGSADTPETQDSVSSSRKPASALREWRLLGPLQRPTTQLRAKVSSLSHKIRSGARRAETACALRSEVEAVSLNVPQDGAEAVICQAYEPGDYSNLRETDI
T2 sequence (P43140 whole entry): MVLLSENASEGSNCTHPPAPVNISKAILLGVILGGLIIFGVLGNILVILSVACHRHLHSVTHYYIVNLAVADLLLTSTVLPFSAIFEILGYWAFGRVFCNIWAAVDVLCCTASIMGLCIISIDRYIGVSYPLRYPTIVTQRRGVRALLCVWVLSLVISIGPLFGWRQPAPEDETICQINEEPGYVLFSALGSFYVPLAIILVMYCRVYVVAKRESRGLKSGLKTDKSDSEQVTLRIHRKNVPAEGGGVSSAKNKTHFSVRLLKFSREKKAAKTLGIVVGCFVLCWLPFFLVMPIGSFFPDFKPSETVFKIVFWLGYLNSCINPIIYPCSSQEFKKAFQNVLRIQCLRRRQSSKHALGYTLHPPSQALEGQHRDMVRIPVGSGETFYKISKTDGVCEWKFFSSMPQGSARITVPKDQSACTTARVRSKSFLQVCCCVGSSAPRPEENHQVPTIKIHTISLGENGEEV

Rattus norvegicus [9] = experiment: Percentage fall in systolic blood pressure after 1 hr at 12.5 mg/kg given perorally; assay type: functional, Artery; details: route oral; how it was run: as §2
Rattus norvegicus [10] = experiment: Percentage fall in systolic blood pressure after 1 hr at 50 mg/kg given perorally; assay type: functional, Artery; details: route oral; how it was run: as §2
Rattus norvegicus [11] = experiment: Percentage fall in systolic blood pressure after 3 hours at 6.25 mg/kg given perorally; assay type: functional, Artery; details: route oral; how it was run: as §2
Rattus norvegicus [12] = experiment: Percentage fall in systolic blood pressure after 1 hr at 6.25 mg/kg given perorally; assay type: functional, Artery; details: route oral; how it was run: as §2
Rattus norvegicus [13] = experiment: Percentage fall in systolic blood pressure after 3 hours at 12.5 mg/kg given perorally; assay type: functional, Artery; details: route oral; how it was run: as §2
Rattus norvegicus [14] = experiment: Percentage fall in systolic blood pressure after 3 hours at 50 mg/kg given perorally; assay type: functional, Artery; details: route oral; how it was run: as §2
Rattus norvegicus [15] = experiment: (§3) Percentage fall in systolic blood pressure after 4 hr at 25 mg/kg given perorally; assay type: functional, Artery; details: route oral
How it was run: (§4)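 Male Okamoto-Aoki spontaneously hypertensive rats, trained, in groups of four matched for mean systolic pressure; five treated groups and one vehicle control run concurrently. Oral dosing in water (solution or suspension, 0.1 mL/10 g) on two consecutive mornings. On day 2, rats were restrained at 30.0 ± 1.0 °C and tail-cuff systolic pressure recorded at 1–4 h; percent fall versus control, 1-tail t test, p ≤ 0.05.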

Rattus norvegicus [16] = experiment: Percentage fall in systolic blood pressure after 3 hr at 25 mg/kg given perorally; assay type: functional, Artery; details: route oral; how it was run: as §4
Rattus norvegicus [17] = experiment: Percentage fall in systolic blood pressure after 1 hr at 25 mg/kg given perorally; assay type: functional, Artery; details: route oral; how it was run: as §4
Rattus norvegicus [18] = experiment: Percentage fall in systolic blood pressure after 4 hr at 6.25 mg/kg given perorally; assay type: functional, organism-based; design: dose 6.25 mg/kg; details: Artery; how it was run: as §4
Rattus norvegicus [19] = experiment: Percentage fall in systolic blood pressure after 2 hr at 6.25 mg/kg given perorally; assay type: functional, Artery; details: route oral; how it was run: as §4
Rattus norvegicus [20] = experiment: Percentage fall in systolic blood pressure after 3 hr at 6.25 mg/kg given perorally; assay type: functional, Artery; details: route oral; how it was run: as §4
Rattus norvegicus [21] = experiment: Percentage fall in systolic blood pressure after 2 hr at 25 mg/kg given perorally; assay type: functional, Artery; details: route oral; how it was run: as §4
Rattus norvegicus [22] = experiment: as §3; assay type: functional, organism-based; design: dose 25 mg/kg; details: Artery; how it was run: as §4

O=C1COC2(CCN(CCc3c[nH]c4ccccc34)CC2)CN1
-Log Ki [1]: 6.2
Decrease in SBP (Rattus norvegicus [2]): 26%
Decrease in SBP (Rattus norvegicus [3]): 41%
Decrease in SBP (Rattus norvegicus [4]): 19%
Decrease in SBP (Rattus norvegicus [5]): 41%
Decrease in SBP (Rattus norvegicus [6]): 48%
Decrease in SBP (Rattus norvegicus [7]): 30%
-Log Ki [8]: 7.41
Decrease in SBP (Rattus norvegicus [9]): 39%
Decrease in SBP (Rattus norvegicus [10]): 53%
Decrease in SBP (Rattus norvegicus [11]): 20%
Decrease in SBP (Rattus norvegicus [12]): 28%
Decrease in SBP (Rattus norvegicus [13]): 29%
Decrease in SBP (Rattus norvegicus [14]): 48%

O=C1COC2(CCN(CC3COc4ccccc4O3)CC2)CN1 (stereo not drawn)
Decrease in SBP (Rattus norvegicus [15]): 38%
Decrease in SBP (Rattus norvegicus [16]): 40%
Decrease in SBP (Rattus norvegicus [17]): 53%
Decrease in SBP (Rattus norvegicus [18]): Not significant
Decrease in SBP (Rattus norvegicus [19]): 36%
Decrease in SBP (Rattus norvegicus [20]): 21%
Decrease in SBP (Rattus norvegicus [21]): 49%
Decrease in SBP (Rattus norvegicus [12]): 38%

CN1CC2(CCN(CC(O)C3COc4ccccc4O3)CC2)OCC1=O (stereo in doubt; 60)
Decrease in SBP (Rattus norvegicus [22]): Not significant
